# Measured values published in article PMC10652724 (ACS Omega, 2023).
# How the values were obtained:
# [1] = nitrofuran metabolite; cited from earlier work
# T. b. rhodesiense IL1501 = assay: In vitro trypanocidal activity, bloodstream forms, CellTiter-Glo; assay type: cell-based, Trypanosoma brucei rhodesiense
# T. equiperdum IVM-t1 = assay: as above; assay type: cell-based, Trypanosoma equiperdum
# T. congolense IL3000 [2] = details: T. congolense IL3000 infected mice, cited from earlier work
# T. b. brucei GUTat3.1 = assay: In vitro trypanocidal activity, bloodstream forms, CellTiter-Glo; assay type: cell-based, Trypanosoma brucei brucei
# T. evansi Tansui = assay: as above; assay type: cell-based, Trypanosoma evansi
# T. b. gambiense IL1922 = assay: as above; assay type: cell-based, Trypanosoma brucei gambiense
# T. congolense IL3000 [3] = assay: as above; assay type: cell-based, Trypanosoma congolense
# [4] = In vitro cytotoxicity, Cell Counting Kit-8; assay type: cell-based; details: bovine, MDBK cells (Madin–Darby bovine kidney)
# How it was run: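 MDBK cells (1 × 10^4 cells/mL) incubated at 37°C for 72 h with test compound in […] twofold serial dilutions, 100 down to 0.39 μg/mL. Cell Counting Kit-8 added; OD450 read before and after a further 4 h incubation. Done in three replicates. CC50 from nonlinear regression curve fit, reported as mean ± SD.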
Compound,metabolite present in edible pig tissues [1],Selectivity index (SI) (T. b. rhodesiense IL1501; CC50 of MDBK/IC50 of Tbr IL1501),"IC50 (T. b. rhodesiense IL1501; Trypanosoma brucei, RHODESIENSE, 72 h, read-out: trypanocidal activity IC50 ± SD)",Selectivity index (SI) (T. equiperdum IVM-t1; CC50 of MDBK/IC50 of Teq IVM-t1),"IC50 (T. equiperdum IVM-t1; Trypanosoma equiperdum, 72 h, read-out: trypanocidal activity IC50 ± SD)",minimum effective dose (T. congolense IL3000 [2]),survival and cure (T. congolense IL3000 [2]; dose ≥30 mg/kg),Selectivity index (SI) (T. b. brucei GUTat3.1; CC50 of MDBK/IC50 of Tbb GuTat3.1),"IC50 (T. b. brucei GUTat3.1; Trypanosoma brucei, 72 h, read-out: trypanocidal activity IC50 ± SD)",Selectivity index (SI) (T. evansi Tansui; CC50 of MDBK/IC50 of Tev Tansui),"IC50 (T. evansi Tansui; Trypanosoma evansi, 72 h, read-out: trypanocidal activity IC50 ± SD)",Selectivity index (SI) (T. b. gambiense IL1922; CC50 of MDBK/IC50 of Tbg IL1922),"IC50 (T. b. gambiense IL1922; Trypanosoma brucei, GAMBIENSE, 72 h, read-out: trypanocidal activity IC50 ± SD)",Selectivity index (SI) (T. congolense IL3000 [3]; CC50 of MDBK/IC50 of Tc IL3000),"IC50 (T. congolense IL3000 [3]; Trypanosoma congolense, 72 h, read-out: trypanocidal activity IC50 ± SD)",CC50 at 72 h [4]
"NN1CC(=O)NC1=O [1-aminihydantoin, 1-aminohydantoin]",3 to 8 µg/kg,,,,,,,,,,,,,,,
"O=C1CN(/N=C/c2ccc([N+](=O)[O-])o2)C(=O)N1 [Nitrofurantoin, nitrofurantoin]",,43,1690 ± 200 nM,50,1450 ± 30 nM,30 mg/kg,100%,48,1510 ± 30 nM,44,1670 ± 70 nM,39,1850 ± 230 nM,174,420 ± 50 nM,73 ± 36.1 µM
